Laboratory results from ChEMBL document CHEMBL1909525, “Synthesis and anticonvulsant activity of novel 2,6-diketopiperazine derivatives. Part 1: perhydropyrrole[1,2-a]pyrazines” (Eur J Med Chem, 2011).
Calls of active or inactive are those of the source. The calls are words filed in the database; no cut-off is given here.

Tests used:
Mus musculus [1] = assay: Anticonvulsant activity in ip dosed albino Carworth Farms No.1 mouse assessed as protection against maximal electroshock-induced seizure after 0.25 hrs; assay type: functional; details: albino Carworth Farms No.1, ip
Method in brief: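 Mouse quantification at the time of peak effect, compound given i.p. in 0.5% methylcellulose. Groups of at least eight mice received varied doses until at least two points fell between 100 and 0% response. ED50 (MES, scMET) and TD50 (rotorod) with 95% CI by probit analysis (Finney). PI = TD50/ED50 MES.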

[2] = Neurotoxicity in ip dosed albino Carworth Farms No.1 mouse assessed as motor impairment after 0.25 hrs by rotarod test; assay type: toxicity, organism-based; details: Carworth Farms No.1 (albino), in vivo
Method in brief: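 Mouse quantification at the time of peak effect, compound given i.p. in 0.5% methylcellulose. Groups of at least eight mice received varied doses until at least two points fell between 100 and 0% response. PI = TD50/ED50 MES.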

Mus musculus [3] = assay: Anticonvulsant activity in ip dosed albino Carworth Farms No.1 mouse assessed as protection against electric-current for 3 secs-induced seizure after 0.25 hrs by 6Hz minimal clonic seizure test; assay type: functional; details: albino Carworth Farms No.1, ip
Rattus norvegicus [4] = assay: Anticonvulsant activity in po dosed albino Sprague-Dawley rat assessed as protection against maximal electroshock-induced seizure after 0.25 hrs; assay type: functional
Method in brief: (§1)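 Rats dosed orally, compound in 0.5% methylcellulose. MES at 150 mA, 60 Hz, 0.2 s; scMET with pentylenetetrazole 70 mg/kg s.c. plus 30 min observation; rotorod for toxicity.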

Rattus norvegicus [5] = assay: Anticonvulsant activity in po dosed Sprague-Dawley rat assessed as time needs to show peak effect for protection against subcutaneous metrazol-induced seizure after 0.25 hrs; assay type: functional; method in brief: as §1
Mus musculus [6] = assay: Anticonvulsant activity in ip dosed albino Carworth Farms No.1 mouse assessed as time needs to show peak effect for electric-current for 3 secs-induced seizure after 0.25 hrs by 6Hz minimal clonic seizure test; assay type: functional
[7] = Neurotoxicity in po dosed albino Sprague-Dawley rat assessed as motor impairment after 0.25 hrs by rotarod test; assay type: toxicity, organism-based; details: in vivo; method in brief: as §1
Mus musculus [8] = assay: Anticonvulsant activity in ip dosed albino Carworth Farms No.1 mouse assessed as time needs to show peak effect for protection against subcutaneous metrazol-induced seizure; assay type: functional
Mus musculus [9] = assay: Toxicity in albino Carworth Farms No.1 mouse maximal electroshock-induced seizure model assessed as death following tonic extension at 100 mg/kg, ip after 4 hrs; assay type: organism-based; design: dose 100 mg/kg, route intraperitoneal; details: in vivo
Method in brief: (§2)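 Mice (18–25 g) were given 30, 100 or 300 mg/kg i.p. in 0.5% (v/v) aqueous methylcellulose. They were tested at 30 min and 4 h with a corneal electroshock (50 mA, 60 Hz, 0.2 s) through electrodes wetted with 0.5% butacaine hemisulphate in 0.9% NaCl. Protection was abolition of hindlimb tonic extension; death following tonic extension was noted per animals tested.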

Mus musculus [10] = assay: Neurotoxicity in albino Carworth Farms No.1 mouse assessed as motor impairment at 300 mg/kg, ip after 0.5 hrs by rotarod test; assay type: toxicity, organism-based; design: dose 300 mg/kg, route intraperitoneal; details: in vivo
Method in brief: (§3)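 Rotorod neurotoxicity in mice at 6 r.p.m. Compound given i.p. (30, 100, 300 mg/kg) in 0.5% methylcellulose; tested at 30 min and 4 h. Impairment is inability to keep equilibrium on the rod for a given time; scored as impaired/tested.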

Mus musculus [11] = assay: Anticonvulsant activity in albino Carworth Farms No.1 mouse assessed as protection against maximal electroshock-induced seizure at 300 mg/kg, ip after 0.5 hrs; assay type: functional, organism-based; design: dose 300 mg/kg
Method in brief: (§4)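 Mouse MES test with compound given i.p. (30, 100 or 300 mg/kg) in 0.5% methylcellulose; tested at 0.5 and 4 h. Corneal stimulus of 50 mA at 60 Hz for 0.2 s, electrodes primed with 0.5% butacaine in 0.9% NaCl. Protection is abolition of hindlimb tonic extension; scored as protected/tested.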

Mus musculus [12] = assay: Anticonvulsant activity in albino Carworth Farms No.1 mouse assessed as protection against subcutaneous metrazol-induced seizure at 100 mg/kg, ip after 0.5 hrs; assay type: functional, organism-based; design: dose 100 mg/kg
Method in brief: (§5)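 Mouse scMET test. Compound given i.p. (30, 100 or 300 mg/kg) in 0.5% methylcellulose. Pentylenetetrazole 85 mg/kg (CD97) given s.c. at 0.5 or 4 h, then mice observed for 30 min. Protection is absence of clonic spasms; scored as protected/tested.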

Mus musculus [13] = assay: Neurotoxicity in albino Carworth Farms No.1 mouse assessed as motor impairment at 30 mg/kg, ip after 4 hrs by rotarod test; assay type: toxicity, organism-based; design: dose 30 mg/kg, route intraperitoneal; details: in vivo; method in brief: as §3
Mus musculus [14] = assay: Anticonvulsant activity in albino Carworth Farms No.1 mouse assessed as protection against maximal electroshock-induced seizure at 30 mg/kg, ip after 0.5 hrs; assay type: functional, organism-based; design: dose 30 mg/kg; method in brief: as §4
Mus musculus [15] = assay: Anticonvulsant activity in albino Carworth Farms No.1 mouse assessed as protection against maximal electroshock-induced seizure at 30 mg/kg, ip after 4 hrs; assay type: functional, organism-based; design: dose 30 mg/kg; method in brief: as §4
Mus musculus [16] = assay: Neurotoxicity in albino Carworth Farms No.1 mouse assessed as motor impairment at 300 mg/kg, ip after 4 hrs by rotarod test; assay type: toxicity, organism-based; design: dose 300 mg/kg, route intraperitoneal; details: in vivo; method in brief: as §3
Mus musculus [17] = assay: Neurotoxicity in albino Carworth Farms No.1 mouse assessed as motor impairment at 100 mg/kg, ip after 0.5 hrs by rotarod test; assay type: toxicity, organism-based; design: dose 100 mg/kg, route intraperitoneal; details: in vivo; method in brief: as §3
Mus musculus [18] = assay: Neurotoxicity in albino Carworth Farms No.1 mouse assessed as motor impairment at 30 mg/kg, ip after 0.5 hrs by rotarod test; assay type: toxicity, organism-based; design: dose 30 mg/kg, route intraperitoneal; details: in vivo; method in brief: as §3
Mus musculus [19] = assay: Anticonvulsant activity in albino Carworth Farms No.1 mouse assessed as protection against subcutaneous metrazol-induced seizure at 300 mg/kg, ip after 0.5 hrs; assay type: functional, organism-based; design: dose 300 mg/kg; method in brief: as §5
Mus musculus [20] = assay: Toxicity in albino Carworth Farms No.1 mouse maximal electroshock-induced seizure model assessed as death following tonic extension at 30 mg/kg, ip after 0.5 hrs; assay type: organism-based; design: dose 30 mg/kg, route intraperitoneal; details: in vivo; method in brief: as §2
Mus musculus [21] = assay: Anticonvulsant activity in albino Carworth Farms No.1 mouse assessed as protection against subcutaneous metrazol-induced seizure at 100 mg/kg, ip after 4 hrs; assay type: functional, organism-based; design: dose 100 mg/kg; method in brief: as §5
Mus musculus [22] = assay: Anticonvulsant activity in albino Carworth Farms No.1 mouse assessed as protection against maximal electroshock-induced seizure at 300 mg/kg, ip after 4 hrs; assay type: functional, organism-based; design: dose 300 mg/kg; method in brief: as §4
Mus musculus [23] = assay: Anticonvulsant activity in albino Carworth Farms No.1 mouse assessed as protection against maximal electroshock-induced seizure at 100 mg/kg, ip after 4 hrs; assay type: functional, organism-based; design: dose 100 mg/kg; method in brief: as §4
Mus musculus [24] = assay: Anticonvulsant activity in albino Carworth Farms No.1 mouse assessed as protection against subcutaneous metrazol-induced seizure at 30 mg/kg, ip after 0.5 hrs; assay type: functional, organism-based; design: dose 30 mg/kg; method in brief: as §5
Mus musculus [25] = assay: Neurotoxicity in albino Carworth Farms No.1 mouse assessed as motor impairment at 100 mg/kg, ip after 4 hrs by rotarod test; assay type: toxicity, organism-based; design: dose 100 mg/kg, route intraperitoneal; details: in vivo; method in brief: as §3
Mus musculus [26] = assay: Anticonvulsant activity in albino Carworth Farms No.1 mouse assessed as protection against maximal electroshock-induced seizure at 100 mg/kg, ip after 0.5 hrs; assay type: functional, organism-based; design: dose 100 mg/kg; method in brief: as §4
Mus musculus [27] = assay: Anticonvulsant activity in albino Carworth Farms No.1 mouse assessed as protection against subcutaneous metrazol-induced seizure at 300 mg/kg, ip after 4 hrs; assay type: functional, organism-based; design: dose 300 mg/kg; method in brief: as §5
Mus musculus [28] = assay: Anticonvulsant activity in albino Carworth Farms No.1 mouse assessed as protection against subcutaneous metrazol-induced seizure at 30 mg/kg, ip after 4 hrs; assay type: functional, organism-based; design: dose 30 mg/kg; method in brief: as §5

With `CCC1(C)CC(=O)NC1=O` (stereo not drawn) [ETHOSUXIMIDE] the ED50 (Mus musculus [1]) was greater than 500 mg/kg, the TD50 at 0.25 h [2] was 341 mg/kg and the ED50 (Mus musculus [3]) was 167 mg/kg. For the same compound, the ED50 (Rattus norvegicus [4]) was greater than 500 mg/kg, the Time (Rattus norvegicus [5]) was 0.25 h and the Time (Mus musculus [6]) was 0.25 h. It also gave a TD50 at 0.25 h [7] greater than 500 mg/kg and a Time (Mus musculus [8]) of 0.25 h.

With `C[C@H]1C(=O)NC(=O)[C@@H]2CCCN12` the Activity (Mus musculus [9]) was “Toxic”, the Activity (Mus musculus [10]) was “Non-toxic” and the Activity (Mus musculus [11]) was “inactive”. The Activity (Mus musculus [12]) was “inactive”, the Activity (Mus musculus [13]) was “Non-toxic” and the Activity (Mus musculus [14]) was “inactive”. The Activity (Mus musculus [15]) was “inactive”, the Activity (Mus musculus [16]) was “Non-toxic” and the Activity (Mus musculus [17]) was “Non-toxic”. For the same compound, the Activity (Mus musculus [18]) was “Non-toxic”, the Activity (Mus musculus [19]) was “inactive” and the Activity (Mus musculus [20]) was “Toxic”. The Activity (Mus musculus [21]) was “inactive”, the Activity (Mus musculus [22]) was “inactive” and the Activity (Mus musculus [23]) was “inactive”. The Activity (Mus musculus [24]) was “inactive”, the Activity (Mus musculus [25]) was “Toxic” and the Activity (Mus musculus [26]) was “inactive”. The Activity (Mus musculus [27]) was “inactive” and the Activity (Mus musculus [28]) was “inactive”.
